Here are results for six compounds from ChEMBL document CHEMBL3763126, “Development of sigma-1 (σ1) receptor fluorescent ligands as versatile tools to study σ1 receptors” (Eur J Med Chem, 2016).

The nature of assay [1]: Displacement of [3H]-DTG from sigma 2 receptor in Wistar hannover rat liver membrane after 120 mins. It counts as cell membranes. The gist of the method: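 Six to nine concentrations of test drug, two or three experiments in duplicate; IC50 for inhibition of specific binding, Ki from nonlinear curve fitting.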
Assay [2] has as its target T1, Sigma non-opioid intracellular receptor 1 (Homo sapiens, UniProt Q99720). As to the kind of experiment: Displacement of 5-(Dimethylamino)-2-(6-((5-(4-(4-methylpiperidin-1-yl)butyl)-5,6,7,8-tetrahydronaphthalen-2-yl)oxy)hexyl)isoindoline-1,3-dione from sigma 1 receptor (unknown origin) expressed in MCF7 after 75 mins by flow cytometry. On the technique in general: In flow cytometry, cells or beads pass a laser one at a time.

The target of assay [3] is Sigma non-opioid intracellular receptor 1 (Cavia porcellus, UniProt Q60492). Kind of assay: Displacement of [3H]-pentazocine from sigma 1 receptor in guinea pig brain membrane after 120 mins. Format: cell membranes. The gist of the method:
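IC50 from six to nine drug concentrations, two or three experiments with duplicate samples; Ki obtained by nonlinear curve fitting.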

Assay [4] addresses T1, Sigma non-opioid intracellular receptor 1. Kind of assay: Displacement of 5-(Dimethylamino)-2-{6-[(5-(4-(4-methylpiperidin-1-yl)butyl)naphthalen-2-yl)oxy]hexyl}isoindole-1,3-dione from sigma 1 receptor (unknown origin) expressed in MCF7 cells after 75 mins by flow cytometry.

Chain of Sigma non-opioid intracellular receptor 1 (Cavia porcellus, UniProt Q60492) (Q60492 whole entry): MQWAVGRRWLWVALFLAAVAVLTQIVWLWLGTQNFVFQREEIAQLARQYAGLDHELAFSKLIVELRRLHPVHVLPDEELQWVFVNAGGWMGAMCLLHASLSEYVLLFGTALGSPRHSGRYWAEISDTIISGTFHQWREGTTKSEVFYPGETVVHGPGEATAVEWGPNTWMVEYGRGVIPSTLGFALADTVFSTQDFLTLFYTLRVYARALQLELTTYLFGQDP
T1 sequence (Q99720 whole entry): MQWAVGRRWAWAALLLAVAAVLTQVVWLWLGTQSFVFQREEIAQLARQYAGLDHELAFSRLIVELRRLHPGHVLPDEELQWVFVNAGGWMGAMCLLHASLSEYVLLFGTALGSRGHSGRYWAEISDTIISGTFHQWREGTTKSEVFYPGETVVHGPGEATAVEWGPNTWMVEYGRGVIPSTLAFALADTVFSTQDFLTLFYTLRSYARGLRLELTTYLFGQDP

The compound `COc1cc2c(cc1OC)CN(CCCN1CCc3c(OC)cccc3C1=O)CC2` registered a Ki in assay [1] of 4.24 nM.

Consider `COc1ccc2c(c1)CCCC2CCCCN1CCC(C)CC1` (stereo not drawn), for which the values for the IC50 in assay [2] and in assay [4] were 11.3 nM and 12.1 nM, respectively. Besides, the inhibition constant (Ki) in assay [3] amounted to 1.01 nM; in assay [1], 48.7 nM.

In turn, `COc1cccc2c1CCCC2CCC(=O)N1CCN(C2CCCCC2)CC1` (stereo not drawn) returned a Ki in assay [1] of 179 nM.

In the case of `CC1CCN(CCCCc2cccc3cc(OCCCCCCN4C(=O)c5ccc(N(C)C)cc5C4=O)ccc23)CC1`, the Ki in assay [3] came to 5.2 nM; in assay [1] it was 45.6 nM.

With `CC1CCN(CCCCC2CCCc3cc(OCCCCCCN4C(=O)c5ccc(N(C)C)cc5C4=O)ccc32)CC1` (stereo not drawn), the Ki in assay [3] came out at 3.61 nM; in assay [1], 48.3 nM.

For the compound `COc1ccc2c(CCCCN3CCC(C)CC3)cccc2c1`, the values for the IC50 in assay [2] and in assay [4] were 15.5 nM and 10.6 nM, respectively. Moreover, the affinity in assay [1], expressed as Ki, was 17.9 nM.

A word on the Ki: it is a measure of affinity in units of concentration, obtained from inhibition or displacement. Low readings indicate a stronger hold on the target, high ones a looser hold on the target. What is called IC50 is the concentration needed to halve the response being measured. A lower IC50 goes with greater potency.
